In ChEMBL document CHEMBL2163325, “Discovery of phosphoinositide 3-kinases (PI3K) p110β isoform inhibitor 4-[2-hydroxyethyl(1-naphthylmethyl)amino]-6-[(2S)-2-methylmorpholin-4-yl]-1H-pyrimidin-2-one, an effective antithrombotic agent without associated bleeding and insulin resistance” (Bioorg Med Chem Lett, 2012):
Converted amounts (≈) assume the structure as drawn.

Columns and labels:
[1] = Clearance in fasted Beagle dog at 1 umol/kg, iv and 2 umol/kg, po; assay type: ADME, organism-based, Canis lupus familiaris; conditions: in vivo
In short: (§1)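 Fasted male Beagle dogs, iv and po (N = 2 per route). Parameters derived by noncompartmental analysis of plasma concentrations.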

[2] = species: Homo sapiens; test: Selectivity ratio of IC50 for human PI3K p110alpha to IC50 for human PI3K p110beta
[3] = biological target: Phosphatidylinositol 4,5-bisphosphate 3-kinase catalytic subunit beta isoform (Homo sapiens, UniProt P42338); test: Inhibition of human recombinant His6-tagged PI3K p110beta expressed in baculovirus infected cells using DiC8-PI(4,5)P2 as substrate after 20 mins by AlphaScreen assay
Phosphatidylinositol 4,5-bisphosphate 3-kinase catalytic subunit beta isoform, sequence (P42338 whole entry, canonical isoform): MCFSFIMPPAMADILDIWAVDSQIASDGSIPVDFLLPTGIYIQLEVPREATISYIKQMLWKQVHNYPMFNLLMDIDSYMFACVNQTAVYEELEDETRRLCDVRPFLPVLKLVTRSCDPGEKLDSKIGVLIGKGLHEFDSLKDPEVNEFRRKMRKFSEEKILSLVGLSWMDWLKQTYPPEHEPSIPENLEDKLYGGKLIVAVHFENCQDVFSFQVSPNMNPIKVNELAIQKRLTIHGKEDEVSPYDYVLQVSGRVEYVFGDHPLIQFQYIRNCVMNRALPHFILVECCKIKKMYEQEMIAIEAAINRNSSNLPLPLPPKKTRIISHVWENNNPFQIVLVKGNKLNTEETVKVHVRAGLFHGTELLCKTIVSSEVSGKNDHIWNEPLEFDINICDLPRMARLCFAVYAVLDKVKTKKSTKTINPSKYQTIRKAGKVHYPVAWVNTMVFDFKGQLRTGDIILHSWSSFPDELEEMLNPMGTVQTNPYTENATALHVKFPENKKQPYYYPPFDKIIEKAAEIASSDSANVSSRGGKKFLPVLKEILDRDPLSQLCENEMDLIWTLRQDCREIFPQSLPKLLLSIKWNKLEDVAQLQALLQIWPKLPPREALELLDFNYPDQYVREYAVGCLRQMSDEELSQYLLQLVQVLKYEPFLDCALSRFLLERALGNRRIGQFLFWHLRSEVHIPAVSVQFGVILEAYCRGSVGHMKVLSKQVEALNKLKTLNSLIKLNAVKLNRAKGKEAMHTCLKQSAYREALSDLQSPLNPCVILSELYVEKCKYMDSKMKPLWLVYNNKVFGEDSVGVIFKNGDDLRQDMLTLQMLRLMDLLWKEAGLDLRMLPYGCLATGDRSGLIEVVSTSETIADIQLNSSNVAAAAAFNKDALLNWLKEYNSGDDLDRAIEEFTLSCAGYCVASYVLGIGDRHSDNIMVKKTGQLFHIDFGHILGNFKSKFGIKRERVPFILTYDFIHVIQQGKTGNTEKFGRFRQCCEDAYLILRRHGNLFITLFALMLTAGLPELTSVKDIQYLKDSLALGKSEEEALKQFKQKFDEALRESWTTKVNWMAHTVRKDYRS

[4] = biological target: Voltage-dependent L-type calcium channel subunit alpha-1C (Homo sapiens, UniProt Q13936); test: Inhibition of human CaV1.2 expressed in CHO cells at 31.6 uM by patch clamp assay; assay type: cell-based
Voltage-dependent L-type calcium channel subunit alpha-1C, sequence (Q13936 whole entry): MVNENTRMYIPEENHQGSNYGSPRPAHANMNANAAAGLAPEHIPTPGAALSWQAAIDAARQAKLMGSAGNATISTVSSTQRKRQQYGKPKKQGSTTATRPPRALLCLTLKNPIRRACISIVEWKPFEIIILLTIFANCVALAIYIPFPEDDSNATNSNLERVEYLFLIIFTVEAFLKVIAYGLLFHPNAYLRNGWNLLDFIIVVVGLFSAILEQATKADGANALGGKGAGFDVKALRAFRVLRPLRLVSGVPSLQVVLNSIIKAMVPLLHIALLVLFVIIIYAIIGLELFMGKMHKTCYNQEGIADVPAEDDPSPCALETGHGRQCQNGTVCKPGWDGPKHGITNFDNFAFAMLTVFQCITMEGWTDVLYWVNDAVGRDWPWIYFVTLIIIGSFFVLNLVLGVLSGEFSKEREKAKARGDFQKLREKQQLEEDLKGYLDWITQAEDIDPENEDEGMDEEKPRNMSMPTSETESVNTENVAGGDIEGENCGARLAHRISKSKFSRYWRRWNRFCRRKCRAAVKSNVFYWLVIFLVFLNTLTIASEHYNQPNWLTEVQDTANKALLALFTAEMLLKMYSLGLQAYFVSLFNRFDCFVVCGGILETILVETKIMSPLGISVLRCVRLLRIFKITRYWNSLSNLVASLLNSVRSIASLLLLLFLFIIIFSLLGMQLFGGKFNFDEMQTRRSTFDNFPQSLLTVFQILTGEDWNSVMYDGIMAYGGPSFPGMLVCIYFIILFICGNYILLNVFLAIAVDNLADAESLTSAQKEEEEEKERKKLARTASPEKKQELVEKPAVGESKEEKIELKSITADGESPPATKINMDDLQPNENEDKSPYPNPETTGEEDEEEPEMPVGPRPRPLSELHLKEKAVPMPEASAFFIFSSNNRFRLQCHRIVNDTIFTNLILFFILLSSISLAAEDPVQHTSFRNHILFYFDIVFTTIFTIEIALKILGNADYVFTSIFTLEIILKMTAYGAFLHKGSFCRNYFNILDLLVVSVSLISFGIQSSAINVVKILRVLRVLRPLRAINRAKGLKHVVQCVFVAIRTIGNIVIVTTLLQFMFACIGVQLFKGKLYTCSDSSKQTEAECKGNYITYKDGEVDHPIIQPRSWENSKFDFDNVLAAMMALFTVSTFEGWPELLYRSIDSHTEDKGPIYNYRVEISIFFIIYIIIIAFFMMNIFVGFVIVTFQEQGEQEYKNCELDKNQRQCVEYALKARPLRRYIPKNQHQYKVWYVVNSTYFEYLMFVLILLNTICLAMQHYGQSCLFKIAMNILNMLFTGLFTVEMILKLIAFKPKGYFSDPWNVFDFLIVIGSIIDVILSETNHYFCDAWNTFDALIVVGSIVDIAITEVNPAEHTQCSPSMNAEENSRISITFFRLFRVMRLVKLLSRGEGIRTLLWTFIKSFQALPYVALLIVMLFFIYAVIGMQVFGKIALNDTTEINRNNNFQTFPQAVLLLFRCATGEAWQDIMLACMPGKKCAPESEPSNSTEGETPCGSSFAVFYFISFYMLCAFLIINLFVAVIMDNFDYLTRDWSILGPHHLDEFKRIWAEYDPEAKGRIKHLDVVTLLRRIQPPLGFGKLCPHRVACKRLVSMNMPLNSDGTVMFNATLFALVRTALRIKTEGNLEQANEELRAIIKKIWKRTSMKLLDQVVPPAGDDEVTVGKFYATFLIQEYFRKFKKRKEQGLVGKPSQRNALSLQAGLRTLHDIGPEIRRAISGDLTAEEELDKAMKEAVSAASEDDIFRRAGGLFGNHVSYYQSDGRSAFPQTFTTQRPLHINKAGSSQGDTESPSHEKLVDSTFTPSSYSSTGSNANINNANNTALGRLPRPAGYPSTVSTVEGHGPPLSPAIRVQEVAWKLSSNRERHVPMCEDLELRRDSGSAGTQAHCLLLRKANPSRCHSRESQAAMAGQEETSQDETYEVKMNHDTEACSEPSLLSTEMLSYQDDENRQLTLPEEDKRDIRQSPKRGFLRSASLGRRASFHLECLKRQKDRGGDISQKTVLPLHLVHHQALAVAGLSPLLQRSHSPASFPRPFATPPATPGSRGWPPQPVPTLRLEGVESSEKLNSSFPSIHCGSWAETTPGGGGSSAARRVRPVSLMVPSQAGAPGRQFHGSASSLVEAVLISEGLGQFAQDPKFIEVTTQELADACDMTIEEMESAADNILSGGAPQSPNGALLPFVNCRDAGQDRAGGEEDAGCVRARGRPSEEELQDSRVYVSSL

[5] = Antiplatelet activity in human platelet rich plasma assessed as inhibition of collagen-induced platelet aggregation by light transmission aggregometry; assay type: functional
In short: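 Healthy-donor blood drawn by venipuncture into sodium citrate (11 mM final in blood), then platelet rich plasma prepared. Collagen-induced aggregation measured by light transmission aggregometry, either in an aggregometer or in an in-house 96-well plate format.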

[6] = biological target: Sodium channel protein type 5 subunit alpha (Homo sapiens, UniProt Q14524); test: Inhibition of human NaV1.5 expressed in CHO cells at 31.6 uM by patch clamp assay; assay type: cell-based
[7] = Toxicity in human adipocytes assessed as inhibition of insulin-induced glucose uptake at 3 to 40 uM; assay type: cell-based; conditions: adipocyte
[8] = biological target: Phosphatidylinositol 4,5-bisphosphate 3-kinase catalytic subunit alpha isoform (Homo sapiens, UniProt P42336); test: Inhibition of human recombinant His6-tagged PI3K p110alpha expressed in baculovirus infected cells using DiC8-PI(4,5)P2 as substrate after 20 mins by AlphaScreen assay
Phosphatidylinositol 4,5-bisphosphate 3-kinase catalytic subunit alpha isoform, sequence (P42336 whole entry, canonical isoform): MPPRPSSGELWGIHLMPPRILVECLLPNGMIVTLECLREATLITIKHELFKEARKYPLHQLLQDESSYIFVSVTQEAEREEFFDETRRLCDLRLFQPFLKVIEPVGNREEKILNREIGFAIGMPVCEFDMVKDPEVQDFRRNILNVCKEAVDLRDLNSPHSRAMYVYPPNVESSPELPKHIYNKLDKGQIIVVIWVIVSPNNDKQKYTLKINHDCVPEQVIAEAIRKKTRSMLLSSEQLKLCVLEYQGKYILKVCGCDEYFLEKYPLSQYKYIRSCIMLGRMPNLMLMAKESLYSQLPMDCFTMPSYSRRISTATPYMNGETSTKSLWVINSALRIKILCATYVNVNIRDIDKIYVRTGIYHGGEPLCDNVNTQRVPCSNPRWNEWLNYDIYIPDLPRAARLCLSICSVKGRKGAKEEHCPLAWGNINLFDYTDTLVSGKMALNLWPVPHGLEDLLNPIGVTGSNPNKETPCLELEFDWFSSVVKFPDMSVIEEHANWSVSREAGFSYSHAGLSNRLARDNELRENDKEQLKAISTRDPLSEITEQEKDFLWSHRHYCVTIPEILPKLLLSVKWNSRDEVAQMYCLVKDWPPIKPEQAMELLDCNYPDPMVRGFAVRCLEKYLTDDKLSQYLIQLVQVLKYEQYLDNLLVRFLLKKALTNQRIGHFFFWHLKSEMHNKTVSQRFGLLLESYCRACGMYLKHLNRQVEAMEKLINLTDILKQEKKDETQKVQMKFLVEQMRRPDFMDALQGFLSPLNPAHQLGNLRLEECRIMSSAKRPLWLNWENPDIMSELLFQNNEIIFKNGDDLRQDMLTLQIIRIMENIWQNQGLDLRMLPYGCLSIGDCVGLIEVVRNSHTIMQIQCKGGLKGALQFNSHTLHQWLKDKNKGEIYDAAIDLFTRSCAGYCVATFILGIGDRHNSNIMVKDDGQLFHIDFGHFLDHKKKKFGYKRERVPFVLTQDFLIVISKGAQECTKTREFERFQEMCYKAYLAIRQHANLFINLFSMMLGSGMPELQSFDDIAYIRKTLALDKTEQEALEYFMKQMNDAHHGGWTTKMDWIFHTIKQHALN

[9] = biological target: T1, A-type voltage-gated potassium channel KCND3 (Homo sapiens, UniProt Q9UK17); test: Inhibition of human KV4.3 expressed in CHO cells at 31.6 uM by patch clamp assay; assay type: cell-based
T1 sequence (Q9UK17 whole entry): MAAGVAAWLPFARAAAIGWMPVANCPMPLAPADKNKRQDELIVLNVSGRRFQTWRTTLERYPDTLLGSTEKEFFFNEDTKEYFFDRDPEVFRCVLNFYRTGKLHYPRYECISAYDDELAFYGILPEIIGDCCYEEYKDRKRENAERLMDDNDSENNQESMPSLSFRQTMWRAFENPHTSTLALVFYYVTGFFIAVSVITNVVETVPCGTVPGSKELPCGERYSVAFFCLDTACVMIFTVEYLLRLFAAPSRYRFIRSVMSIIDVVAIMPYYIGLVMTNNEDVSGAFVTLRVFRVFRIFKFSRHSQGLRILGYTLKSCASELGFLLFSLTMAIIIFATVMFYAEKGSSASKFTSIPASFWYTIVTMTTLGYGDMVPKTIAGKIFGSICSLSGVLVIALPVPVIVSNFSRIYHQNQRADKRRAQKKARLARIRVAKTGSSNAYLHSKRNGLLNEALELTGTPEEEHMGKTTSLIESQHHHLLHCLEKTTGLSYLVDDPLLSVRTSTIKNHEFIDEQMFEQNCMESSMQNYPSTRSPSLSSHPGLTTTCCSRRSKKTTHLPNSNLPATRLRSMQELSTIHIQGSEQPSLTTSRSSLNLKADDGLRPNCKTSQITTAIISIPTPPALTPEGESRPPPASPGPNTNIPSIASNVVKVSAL

[10] = Half life in human liver microsomes at 2 uM; assay type: ADME, Microsome
[11] = Oral bioavailability in fasted Beagle dog at 2 umol/kg; assay type: ADME, organism-based, Canis lupus familiaris; conditions: in vivo; in short: as §1
[12] = Antiplatelet activity in human whole blood assessed as inhibition of ADP-induced platelet aggregation by impedance aggregometry; assay type: functional, tissue-based
In short: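 Citrated whole blood drawn by venipuncture from healthy human donors or beagle dogs, sodium citrate at 11 mM final in blood. ADP-induced aggregation read by Multiplate impedance aggregometry. N > 3.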

[13] = biological target: Cytochrome P450 2C9 (Homo sapiens, UniProt P11712); test: Inhibition of CYP2C9; assay type: ADME
Cytochrome P450 2C9, sequence (P11712 whole entry): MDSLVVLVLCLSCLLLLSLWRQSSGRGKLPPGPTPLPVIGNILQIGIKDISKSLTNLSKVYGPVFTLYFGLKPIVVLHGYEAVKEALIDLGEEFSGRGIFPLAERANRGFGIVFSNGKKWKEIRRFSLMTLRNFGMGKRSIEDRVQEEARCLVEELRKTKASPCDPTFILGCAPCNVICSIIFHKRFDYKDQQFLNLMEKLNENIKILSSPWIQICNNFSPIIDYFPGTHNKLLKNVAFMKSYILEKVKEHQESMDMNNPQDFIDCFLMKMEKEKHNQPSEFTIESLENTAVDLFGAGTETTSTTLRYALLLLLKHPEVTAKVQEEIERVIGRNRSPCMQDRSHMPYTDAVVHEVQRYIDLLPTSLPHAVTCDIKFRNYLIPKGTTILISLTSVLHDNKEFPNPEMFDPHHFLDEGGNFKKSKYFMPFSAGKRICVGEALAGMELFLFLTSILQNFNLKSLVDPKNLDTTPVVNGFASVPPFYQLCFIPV

[14] = Solubility of the compound in HBSS buffer at pH 7.4 by LC-MS analysis; assay type: physicochemical
[15] = Lipophilicity, log D of the compound at pH 7.4 by HPLC analysis; assay type: physicochemical; conditions: buffer
In short: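 LogD measured at pH 7.4 by HPLC.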

[16] = test system: Canis familiaris; test: Antithrombotic activity in Beagle dog assessed as concentration required to increase bleeding time by 2 fold at 15.8 to 591.8 ug/kg, iv administered as bolus infusion for 1 min followed by 8.7 to 378.7 ug/kg/min, iv administered as continuous infusion for 29 mins measured up to 15 mins; assay type: functional, Canis lupus familiaris
In short: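 Anaesthetized, intubated, ventilated beagles (N = 2). Femoral artery intima damaged and flow reduced to give cyclic flow reductions. Control period vehicle iv (30% cyclodextrin). Then 5 ascending 30-min periods, each a bolus over 1 min plus continuous infusion for 29 min. Tongue incision bleeding time from 15 min, capped at 15 min. Blood at 20 min for ex vivo aggregation and plasma level. EC50 fitted sigmoidally; EC_BT:2 from an exponential fit.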

[17] = Fraction unbound in dog plasma after 18 hrs by equilibrium dialysis method; assay type: ADME, cell-free, Canis lupus familiaris
In short: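 Unbound plasma fraction determined by equilibrium dialysis, 18 h at 37 °C.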

[18] = test system: Rattus norvegicus; test: Toxicity in overnight fasted Sprague-Dawley rat assessed as induction of insulin resistance at 0.2 to 1.6 ug/kg/min administered as infusion for 30 mins; conditions: in vivo, iv, 0.5 h

Structure (SMILES): C[C@H]1CN(c2cc(N(CCO)Cc3cccc4ccccc34)[nH]c(=O)n2)CCO1
- clearance [1]: 18 mL/min/kg
- Ratio IC50 [2]: > 700
- IC50 [3]: 38 nM
- inhibition (INH) [4]: Not Active
- IC50 [5]: 400 nM
- inhibition (INH) [6]: Not Active
- Activity [7]: Non-toxic
- IC50 [8]: 27200 nM
- inhibition (INH) [9]: Not Active
- half-life at 2 µM [10]: > 2.88 h
- bioavailability [11]: 25%
- IC50 [12]: 2100 nM
- IC50 [13]: 4000 nM
- solubility [14]: 100 µM (≈ 39.4 µg/mL)
- logD [15]: 1.9
- Activity [16]: 14.8 µM
- fraction unbound at 18 h [17]: 0.3
- Activity [18]: Non-toxic
